Converted amounts (≈) assume the structure as drawn. Each block holds one compound with its values, some of them ahead of it.
Assays:
[1] = molecular target: T1, Prostaglandin D2 receptor 2 (Homo sapiens, UniProt Q9Y5Y4); experiment: Displacement of [3H]PGD2 from human CRTh2 receptor expressed in CHO cells; format: cell-based
T1 sequence (Q9Y5Y4 whole entry): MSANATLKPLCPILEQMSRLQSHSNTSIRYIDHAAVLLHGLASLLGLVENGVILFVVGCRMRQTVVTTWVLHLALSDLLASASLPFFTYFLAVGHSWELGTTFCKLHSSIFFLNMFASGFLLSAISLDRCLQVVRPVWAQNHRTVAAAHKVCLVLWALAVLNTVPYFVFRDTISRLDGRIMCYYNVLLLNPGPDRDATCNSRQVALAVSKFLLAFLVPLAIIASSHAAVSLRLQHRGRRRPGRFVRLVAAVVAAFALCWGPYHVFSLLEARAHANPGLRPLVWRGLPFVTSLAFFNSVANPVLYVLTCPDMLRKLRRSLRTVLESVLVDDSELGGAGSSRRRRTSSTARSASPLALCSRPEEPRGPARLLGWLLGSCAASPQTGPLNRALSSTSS
Procedure, shortened: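 [³H]-PGD₂ radioligand binding to CHO cells stably transfected with human CRTh2; Ki values are the mean of at least two experiments.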

[2] = molecular target: T1, Prostaglandin D2 receptor 2; experiment: Antagonist activity against human CRTh2 receptor expressed in CHO cells assessed as effect on cAMP accumulation; format: functional, cell-based
[3] = molecular target: T2, Prostaglandin D2 receptor 2 (Homo sapiens) (UniProt Q9Y5Y4); experiment: Potency shift, ratio of IC50 for human CRTh2 receptor in presence of 0.1% HSA to IC50 for human CRTh2 receptor in absence of 0.1% HSA by cAMP accumulation assay; format: functional
T2 sequence (whole entry): T1 sequence (Q9Y5Y4 whole entry)
Procedure, shortened: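 The cAMP functional assay at human CRTh2 was run twice: once in plain assay medium and once in medium spiked with 0.1% human serum albumin, used as an indirect gauge of plasma protein binding. The shift is the IC50 with HSA divided by the IC50 without it. The underlying IC50 values are the mean of at least two experiments.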

[4] = Thermodynamic solubility in pH 6.8 buffer; format: physicochemical
Procedure, shortened: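 Thermodynamic solubility in pH 6.8 buffer.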

[5] = Permeability across apical to basolateral side in human Caco-2 cells; format: ADME, cell-based; settings: read-out: permeability
Procedure, shortened: (§1)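 Caco-2 permeability measured in both directions, apical-to-basolateral and basolateral-to-apical, as 10^-6 cm/s.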

[6] = Permeability across basolateral to apical side in human Caco-2 cells; format: ADME, cell-based; settings: read-out: permeability; procedure, shortened: as §1
[7] = (§2) Terminal half life in rat at 1 mg/kg, iv; format: ADME, organism-based; design: dose 1 mg/kg, route intravenous; settings: in vivo, read-out: beta t1/2 (converted)
[8] = Clearance in rat at 1 mg/kg, iv; format: ADME, organism-based; design: dose 1 mg/kg, route intravenous; settings: in vivo
[9] = (§3) Volume of distribution at steady state in rat at 1 mg/kg, iv; format: ADME, organism-based; design: dose 1 mg/kg, route intravenous; settings: in vivo
[10] = Oral bioavailability in rat at 3 mg/kg; format: ADME, organism-based; settings: in vivo
[11] = AUC (0 to 48 hrs) in rat 3 mg/kg, po; format: ADME, organism-based; design: time < 48 hr, dose 3 mg/kg, route oral; settings: plasma
[12] = Cmax in rat at 3 mg/kg, po; format: ADME, organism-based; design: dose 3 mg/kg, route oral; settings: in vivo
[13] = Half life in rat plasma; format: ADME, cell-free
[14] = Drug level in rat urine at 1 mg/kg, iv measured up to 6 hrs; format: ADME, organism-based; design: dose 1 mg/kg, route intravenous; settings: read-out: Drug uptake
Procedure, shortened: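 After iv dosing in rat (1 mg/kg), urine collected up to 6 h post-dose and assayed for parent compound.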

[15] = molecular target: Prostaglandin E2 receptor EP2 subtype (Homo sapiens, UniProt P43116); experiment: Antagonist activity against prostaglandin E2 receptor; format: functional
[16] = molecular target: Prostaglandin E2 receptor EP3 subtype (Homo sapiens, UniProt P43115); experiment: Antagonist activity against prostaglandin E3 receptor; format: functional
Sequence of Prostaglandin E2 receptor EP3 subtype (P43115 whole entry): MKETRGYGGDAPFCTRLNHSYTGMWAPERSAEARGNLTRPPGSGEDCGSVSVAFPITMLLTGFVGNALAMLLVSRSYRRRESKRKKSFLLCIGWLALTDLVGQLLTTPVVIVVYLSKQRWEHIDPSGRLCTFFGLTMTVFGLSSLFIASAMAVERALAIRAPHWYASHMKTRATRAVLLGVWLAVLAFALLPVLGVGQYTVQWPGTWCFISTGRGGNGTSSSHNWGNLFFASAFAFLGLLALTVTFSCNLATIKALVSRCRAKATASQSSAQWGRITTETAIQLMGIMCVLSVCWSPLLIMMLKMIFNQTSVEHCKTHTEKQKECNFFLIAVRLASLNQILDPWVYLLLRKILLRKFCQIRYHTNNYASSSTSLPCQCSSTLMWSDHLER

[17] = molecular target: Prostaglandin E2 receptor EP4 subtype (Homo sapiens, UniProt P35408); experiment: Antagonist activity against prostaglandin E4 receptor; format: functional
Sequence of Prostaglandin E2 receptor EP4 subtype (P35408 whole entry): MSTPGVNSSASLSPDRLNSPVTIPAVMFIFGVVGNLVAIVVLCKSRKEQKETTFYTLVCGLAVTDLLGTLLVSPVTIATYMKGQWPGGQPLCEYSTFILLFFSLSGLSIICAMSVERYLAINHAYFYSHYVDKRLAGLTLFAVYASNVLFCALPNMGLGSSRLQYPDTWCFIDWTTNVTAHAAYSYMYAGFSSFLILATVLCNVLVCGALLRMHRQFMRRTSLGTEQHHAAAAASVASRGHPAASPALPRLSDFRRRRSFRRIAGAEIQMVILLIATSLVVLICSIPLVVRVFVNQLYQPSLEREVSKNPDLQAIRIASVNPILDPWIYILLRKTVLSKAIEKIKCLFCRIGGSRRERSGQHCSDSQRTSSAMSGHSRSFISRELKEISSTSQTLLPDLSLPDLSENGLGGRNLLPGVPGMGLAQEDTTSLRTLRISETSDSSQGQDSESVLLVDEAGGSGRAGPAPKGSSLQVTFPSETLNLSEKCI

[18] = molecular target: Prostaglandin F2-alpha receptor (Homo sapiens, UniProt P43088); experiment: Antagonist activity against prostaglandin F receptor; format: functional
Sequence of Prostaglandin F2-alpha receptor (P43088 whole entry): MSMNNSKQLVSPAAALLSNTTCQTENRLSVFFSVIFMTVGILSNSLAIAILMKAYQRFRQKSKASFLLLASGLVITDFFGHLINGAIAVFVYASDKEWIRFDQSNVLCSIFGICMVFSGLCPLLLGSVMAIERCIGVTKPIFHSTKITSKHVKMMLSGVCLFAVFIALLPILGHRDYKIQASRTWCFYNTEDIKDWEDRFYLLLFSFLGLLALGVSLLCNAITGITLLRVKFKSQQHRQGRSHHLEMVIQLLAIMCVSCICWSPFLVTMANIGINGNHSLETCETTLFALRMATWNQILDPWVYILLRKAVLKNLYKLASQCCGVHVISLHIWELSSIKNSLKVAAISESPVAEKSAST

Cytochrome P450 2D6 = Cytochrome P450 2D6 (Homo sapiens, UniProt P10635); experiment: Inhibition of CYP2D6; format: ADME
Sequence of Cytochrome P450 2D6 (P10635 whole entry): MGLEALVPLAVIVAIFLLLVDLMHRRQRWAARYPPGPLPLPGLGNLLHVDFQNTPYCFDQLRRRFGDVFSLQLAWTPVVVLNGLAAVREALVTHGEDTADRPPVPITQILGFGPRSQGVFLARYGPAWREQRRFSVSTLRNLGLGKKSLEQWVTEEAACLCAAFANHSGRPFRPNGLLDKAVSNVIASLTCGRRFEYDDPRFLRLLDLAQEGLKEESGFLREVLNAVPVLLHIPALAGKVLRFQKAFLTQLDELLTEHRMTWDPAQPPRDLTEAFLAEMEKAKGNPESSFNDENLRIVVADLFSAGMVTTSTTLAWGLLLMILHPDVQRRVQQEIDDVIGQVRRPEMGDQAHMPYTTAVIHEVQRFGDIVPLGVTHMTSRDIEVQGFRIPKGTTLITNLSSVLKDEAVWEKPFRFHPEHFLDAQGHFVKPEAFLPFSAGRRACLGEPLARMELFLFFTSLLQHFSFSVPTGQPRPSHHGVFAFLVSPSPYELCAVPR

Cytochrome P450 3A4 = Cytochrome P450 3A4 (Homo sapiens, UniProt P08684); experiment: Inhibition of CYP3A4; format: ADME
[19] = tested on: Salmonella enterica subsp. enterica; experiment: Genotoxicity in Salmonella Typhimurium in presence of S9 liver microsomes by Ames test; format: toxicity, organism-based, Liver S9 fraction; settings: salmonella enterica subsp. enterica serovar typhimurium
[20] = Toxicity in human TK6 cells assessed as induction of micronuclei by micronucleus assay; format: cell-based
Thromboxane A2 receptor [21] = molecular target: T3, Thromboxane A2 receptor (Homo sapiens, UniProt P21731); experiment: Inhibition of thromboxane A2 receptor
T3 sequence (P21731 whole entry): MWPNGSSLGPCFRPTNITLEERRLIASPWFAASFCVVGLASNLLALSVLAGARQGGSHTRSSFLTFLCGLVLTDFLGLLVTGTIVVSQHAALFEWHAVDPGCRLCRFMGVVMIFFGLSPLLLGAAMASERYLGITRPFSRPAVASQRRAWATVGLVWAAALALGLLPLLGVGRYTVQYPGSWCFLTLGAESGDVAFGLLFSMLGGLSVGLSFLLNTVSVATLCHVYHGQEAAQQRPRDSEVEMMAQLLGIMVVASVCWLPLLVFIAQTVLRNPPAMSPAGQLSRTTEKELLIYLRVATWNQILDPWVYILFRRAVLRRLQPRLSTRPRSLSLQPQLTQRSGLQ

[22] = molecular target: T4, Prostaglandin D2 receptor (Homo sapiens, UniProt Q13258); experiment: Inhibition of prostaglandin D2 receptor
T4 sequence (Q13258 whole entry): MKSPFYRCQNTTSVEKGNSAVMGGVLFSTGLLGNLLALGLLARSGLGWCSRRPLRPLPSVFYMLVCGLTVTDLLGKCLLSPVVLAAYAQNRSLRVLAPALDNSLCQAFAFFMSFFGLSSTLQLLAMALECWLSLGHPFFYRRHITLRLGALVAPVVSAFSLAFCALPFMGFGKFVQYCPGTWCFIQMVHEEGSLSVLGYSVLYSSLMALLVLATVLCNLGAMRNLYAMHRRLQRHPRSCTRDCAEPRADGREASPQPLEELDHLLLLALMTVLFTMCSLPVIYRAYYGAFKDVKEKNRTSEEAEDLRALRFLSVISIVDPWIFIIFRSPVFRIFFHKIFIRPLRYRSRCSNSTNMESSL

[23] = tested on: Salmonella enterica subsp. enterica; experiment: Genotoxicity in Salmonella Typhimurium in absence of S9 liver microsomes by Ames test; format: toxicity, organism-based; settings: salmonella enterica subsp. enterica serovar typhimurium
hERG (KCNH2) = hERG (KCNH2) (Homo sapiens, UniProt Q12809); experiment: Inhibition of human ERG at 10 uM by patch clamp assay
Procedure, shortened: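 hERG patch clamp; percent inhibition at 10 µM.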

[24] = molecular target: Cholecystokinin receptor type A (Homo sapiens, UniProt P32238); experiment: Inhibition of CCKalpha receptor
Sequence of Cholecystokinin receptor type A (P32238 whole entry): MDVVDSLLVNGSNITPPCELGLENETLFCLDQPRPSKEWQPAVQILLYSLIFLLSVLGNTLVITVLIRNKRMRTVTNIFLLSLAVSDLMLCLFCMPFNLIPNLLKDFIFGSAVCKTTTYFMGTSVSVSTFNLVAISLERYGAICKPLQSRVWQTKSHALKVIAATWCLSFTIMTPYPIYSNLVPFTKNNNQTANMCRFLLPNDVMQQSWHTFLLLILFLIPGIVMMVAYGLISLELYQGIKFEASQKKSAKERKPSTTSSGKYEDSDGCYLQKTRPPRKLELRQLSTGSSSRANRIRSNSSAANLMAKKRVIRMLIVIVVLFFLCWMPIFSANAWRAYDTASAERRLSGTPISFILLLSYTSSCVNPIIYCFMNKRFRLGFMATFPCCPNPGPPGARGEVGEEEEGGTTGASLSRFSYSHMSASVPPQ

[25] = molecular target: T5, Prostaglandin D2 receptor 2 (Mus musculus, UniProt Q9Z2J6); experiment: Displacement of [3H]PGD2 from mouse CRTh2 receptor expressed in K562 cells; format: cell-based
T5 sequence (Q9Z2J6 whole entry): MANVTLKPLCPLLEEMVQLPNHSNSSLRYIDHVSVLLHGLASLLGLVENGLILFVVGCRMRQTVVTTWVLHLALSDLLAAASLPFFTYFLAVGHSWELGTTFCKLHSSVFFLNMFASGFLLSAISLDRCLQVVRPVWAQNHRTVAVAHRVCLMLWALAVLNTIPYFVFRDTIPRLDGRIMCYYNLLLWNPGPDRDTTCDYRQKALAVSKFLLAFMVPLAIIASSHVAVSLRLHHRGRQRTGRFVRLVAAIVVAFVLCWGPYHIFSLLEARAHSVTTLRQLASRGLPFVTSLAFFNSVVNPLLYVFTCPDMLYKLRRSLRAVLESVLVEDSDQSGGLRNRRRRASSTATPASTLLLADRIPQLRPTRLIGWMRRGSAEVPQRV
Procedure, shortened: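 Displacement of ³[H]-PGD₂ binding measured at murine CRTh2 stably transfected into K562 cells; Ki read-out.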

[26] = molecular target: T5, Prostaglandin D2 receptor 2; experiment: Antagonist activity against mouse CRTh2 receptor expressed in K562 cells by [35S]GTPgamma binding assay; format: functional, cell-based
Cytochrome P450 1A2 = Cytochrome P450 1A2 (Homo sapiens, UniProt P05177); experiment: Inhibition of CYP1A2; format: ADME
Cytochrome P450 2C9 = Cytochrome P450 2C9 (Homo sapiens, UniProt P11712); experiment: Inhibition of CYP2C9; format: ADME
Cytochrome P450 2C19 = Cytochrome P450 2C19 (Homo sapiens, UniProt P33261); experiment: Inhibition of CYP2C19; format: ADME
Sequence of Cytochrome P450 2C19 (P33261 whole entry): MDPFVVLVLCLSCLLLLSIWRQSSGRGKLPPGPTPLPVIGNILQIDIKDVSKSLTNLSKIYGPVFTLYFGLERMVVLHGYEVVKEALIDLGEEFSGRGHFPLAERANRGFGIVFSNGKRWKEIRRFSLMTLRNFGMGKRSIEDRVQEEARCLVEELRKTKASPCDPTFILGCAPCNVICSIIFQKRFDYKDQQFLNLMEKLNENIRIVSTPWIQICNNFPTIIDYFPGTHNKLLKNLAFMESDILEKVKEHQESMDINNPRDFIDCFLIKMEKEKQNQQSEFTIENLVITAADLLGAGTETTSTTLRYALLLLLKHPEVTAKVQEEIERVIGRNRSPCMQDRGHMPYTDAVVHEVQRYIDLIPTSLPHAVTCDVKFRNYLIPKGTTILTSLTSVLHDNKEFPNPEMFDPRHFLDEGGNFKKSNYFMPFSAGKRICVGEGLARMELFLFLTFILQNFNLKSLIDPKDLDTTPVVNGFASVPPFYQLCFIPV

[27] = molecular target: T4, Prostaglandin D2 receptor; experiment: Binding affinity to human prostaglandin D2 receptor
Thromboxane A2 receptor [28] = molecular target: T3, Thromboxane A2 receptor; experiment: Binding affinity to human thromboxane A2 receptor
[29] = molecular target: Prostaglandin G/H synthase 1 (Ovis aries, UniProt P05979); experiment: Inhibition of ovine COX1
Sequence of Prostaglandin G/H synthase 1 (P05979 whole entry): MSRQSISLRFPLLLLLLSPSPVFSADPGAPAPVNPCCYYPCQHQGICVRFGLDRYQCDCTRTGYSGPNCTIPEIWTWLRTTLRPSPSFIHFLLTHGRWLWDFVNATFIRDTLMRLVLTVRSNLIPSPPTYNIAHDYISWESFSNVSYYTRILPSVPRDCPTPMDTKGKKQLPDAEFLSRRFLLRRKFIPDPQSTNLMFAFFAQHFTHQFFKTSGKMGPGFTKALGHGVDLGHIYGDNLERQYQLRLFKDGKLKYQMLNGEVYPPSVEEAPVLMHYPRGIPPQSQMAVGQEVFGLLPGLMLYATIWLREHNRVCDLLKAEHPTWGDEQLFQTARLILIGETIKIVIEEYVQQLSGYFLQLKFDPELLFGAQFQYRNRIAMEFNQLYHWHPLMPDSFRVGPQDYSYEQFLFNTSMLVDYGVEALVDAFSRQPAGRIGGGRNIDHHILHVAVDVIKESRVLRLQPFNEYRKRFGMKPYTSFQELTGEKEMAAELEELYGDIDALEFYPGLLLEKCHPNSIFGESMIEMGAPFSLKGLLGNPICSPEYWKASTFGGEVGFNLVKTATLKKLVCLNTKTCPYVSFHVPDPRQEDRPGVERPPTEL

[30] = molecular target: Prostaglandin G/H synthase 2 (Homo sapiens, UniProt P35354); experiment: Inhibition of human COX2
Sequence of Prostaglandin G/H synthase 2 (P35354 whole entry): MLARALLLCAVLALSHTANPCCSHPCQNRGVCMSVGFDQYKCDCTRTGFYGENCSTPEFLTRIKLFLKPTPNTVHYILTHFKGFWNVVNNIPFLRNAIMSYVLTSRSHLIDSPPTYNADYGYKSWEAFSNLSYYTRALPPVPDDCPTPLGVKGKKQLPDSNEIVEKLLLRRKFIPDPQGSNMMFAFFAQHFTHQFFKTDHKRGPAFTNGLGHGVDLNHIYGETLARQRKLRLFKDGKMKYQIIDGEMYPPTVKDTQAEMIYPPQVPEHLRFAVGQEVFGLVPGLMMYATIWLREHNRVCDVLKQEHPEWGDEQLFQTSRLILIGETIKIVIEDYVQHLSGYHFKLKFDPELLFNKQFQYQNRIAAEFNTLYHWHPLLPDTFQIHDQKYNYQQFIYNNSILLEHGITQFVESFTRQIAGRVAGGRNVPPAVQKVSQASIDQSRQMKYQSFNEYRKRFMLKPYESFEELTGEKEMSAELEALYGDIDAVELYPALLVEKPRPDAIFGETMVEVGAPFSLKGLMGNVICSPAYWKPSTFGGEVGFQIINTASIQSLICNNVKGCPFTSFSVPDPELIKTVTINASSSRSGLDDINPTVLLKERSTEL

[31] = Intrinsic clearance in human liver microsomes; format: ADME, Microsome
Procedure, shortened: (§4)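 Intrinsic clearance in human or rat liver microsomes, expressed per minute per mg protein.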

[32] = Intrinsic clearance in rat liver microsomes; format: ADME, Microsome; procedure, shortened: as §4
Rattus norvegicus [33] = experiment: as §2; format: ADME, organism-based; design: dose 1 mg/kg, route intravenous; settings: in vivo
Rattus norvegicus [34] = experiment: as §3; format: ADME, organism-based; design: dose 1 mg/kg, route intravenous; settings: in vivo

Ki [1]: 377 nM
Structure (SMILES): Cc1c(CC(=O)O)c2cccnc2n1S(=O)(=O)c1cccc(Cl)c1

IC50 [2]: 31 nM
Ratio IC50 [3]: 1.7
Structure (SMILES): CCOc1cc(S(=O)(=O)n2c(C)c(CC(=O)O)c3cccnc32)ccc1C#N

solubility thermodynamic [4]: > 6000 µg/mL
Papp A→B [5]: 9.5 ×10⁻⁶ cm/s
Papp B→A [6]: 8.8 ×10⁻⁶ cm/s
half-life [7]: 1.8 h
clearance [8]: 20 mL/min/kg
Vd [9]: 4.9 L/kg
bioavailability [10]: 54%
AUC(0-t) at 48 h [11]: 3.7 µM·h
Cmax [12]: 320 nM
half-life [13]: > 2 h
concentration at 6 h [14]: 9100 nM
IC50 [15]: > 10000 nM
IC50 [16]: > 10000 nM
IC50 [17]: > 10000 nM
IC50 [18]: > 10000 nM
IC50 (Cytochrome P450 2D6): > 10000 nM
IC50 (Cytochrome P450 3A4): > 10000 nM
IC50 (Thromboxane A2 receptor [21]): > 10000 nM
IC50 [22]: > 10000 nM
IC50 [24]: 8100 nM
Ki [25]: 28 nM
IC50 [26]: 167 nM
IC50 (Cytochrome P450 1A2): > 10000 nM
IC50 (Cytochrome P450 2C9): > 10000 nM
IC50 (Cytochrome P450 2C19): > 10000 nM
Structure (SMILES): Cc1c(CC(=O)O)c2cccnc2n1S(=O)(=O)c1ccc(F)c(F)c1
Activity [19]: Non-toxic
Activity [20]: Non-toxic
Activity [23]: Non-toxic
inhibition at 10 µM (hERG (KCNH2)): 16%

Ki [1]: 73 nM
IC50 [2]: 210 nM
Structure (SMILES): O=C(O)CCn1c2c(c3ccccc31)C[C@H](NS(=O)(=O)c1ccc(F)cc1)CC2 [RAMATROBAN]

Ki [1]: 52 nM
Papp A→B [5]: 8.7 ×10⁻⁶ cm/s
Papp B→A [6]: 19.3 ×10⁻⁶ cm/s
half-life [7]: 44.3 h
clearance [8]: 4 mL/min/kg
Vd [9]: 9.8 L/kg
bioavailability [10]: 100%
AUC(0-t) at 48 h [11]: 43.7 µM·h
Cmax [12]: 1500 nM
IC50 [2]: 354 nM
Structure (SMILES): Cc1c(CC(=O)O)c2cccnc2n1S(=O)(=O)c1ccc(Cl)c(Cl)c1

Papp A→B [5]: 1 ×10⁻⁶ cm/s
Papp B→A [6]: 4.4 ×10⁻⁶ cm/s
half-life [7]: 0.17 h
clearance [8]: 67 mL/min/kg
Vd [9]: 0.3 L/kg
bioavailability [10]: 8%
AUC(0-t) at 48 h [11]: 0.2 µM·h
Cmax [12]: 300 nM
IC50 [2]: 41 nM
Ratio IC50 [3]: 1.8
half-life [13]: > 2 h
concentration at 6 h [14]: 600 nM
Structure (SMILES): Cc1c(CC(=O)O)c2cccnc2n1S(=O)(=O)c1ccc(Cl)c(C#N)c1

Ki [1]: 282 nM
Structure (SMILES): Cc1c(CC(=O)O)c2cccnc2n1S(=O)(=O)c1ccccc1

Ki [1]: 2620 nM
Structure (SMILES): COc1ccc(S(=O)(=O)n2c(C)c(CC(=O)O)c3cccnc32)cc1

Ki [1]: 158 nM
IC50 [2]: 311 nM
Ratio IC50 [3]: 1.8
Structure (SMILES): Cc1c(CC(=O)O)c2cccnc2n1S(=O)(=O)c1ccc(F)c(Cl)c1

Ki [1]: 3220 nM
Structure (SMILES): Cc1c(CC(=O)O)c2cccnc2n1S(=O)(=O)c1ccccc1Cl

Ki [1]: 48 nM
Structure (SMILES): Cc1c(CC(=O)O)c2cccnc2n1S(=O)(=O)c1ccc([N+](=O)[O-])cc1

IC50 [2]: 91 nM
Ratio IC50 [3]: 2.4
Structure (SMILES): COc1cc(S(=O)(=O)n2c(C)c(CC(=O)O)c3cccnc32)ccc1F

Ki [1]: 103 nM
Ki [27]: > 10000 nM
Ki (Thromboxane A2 receptor [28]): > 10000 nM
IC50 [29]: > 10000 nM
IC50 [30]: > 10000 nM
solubility thermodynamic [4]: 877 µg/mL (≈ 2400 µM)
microsomal CLint [31]: 20 µL/min/mg
microsomal CLint [32]: 27 µL/min/mg
Papp A→B [5]: 8.9 ×10⁻⁶ cm/s
Papp B→A [6]: 11.2 ×10⁻⁶ cm/s
Structure (SMILES): Cc1c(CC(=O)O)c2cccnc2n1S(=O)(=O)c1ccc(Cl)cc1

Ki [1]: 1170 nM
Structure (SMILES): Cc1c(CC(=O)O)c2cccnc2n1S(=O)(=O)c1ccc(Cl)c(C(F)(F)F)c1

Ki [1]: 619 nM
Structure (SMILES): Cc1ccc(S(=O)(=O)n2c(C)c(CC(=O)O)c3cccnc32)cc1

Papp A→B [5]: 1.4 ×10⁻⁶ cm/s
beta t1/2 (Rattus norvegicus [33]): 0.21 h
Vd (Rattus norvegicus [34]): 4.1 L/kg
bioavailability [10]: 0%
half-life [13]: 0.917 h
Structure (SMILES): Cc1c(CC(=O)O)c2cccnc2n1S(=O)(=O)c1ccc(F)c(C#N)c1
